Residue numbers refer to the chain shown, from its start. In names and notes the source's numbering stands.
T1: ScNar1 (Saccharomyces cerevisiae, UniProt P23503 1-491)
T1 sequence: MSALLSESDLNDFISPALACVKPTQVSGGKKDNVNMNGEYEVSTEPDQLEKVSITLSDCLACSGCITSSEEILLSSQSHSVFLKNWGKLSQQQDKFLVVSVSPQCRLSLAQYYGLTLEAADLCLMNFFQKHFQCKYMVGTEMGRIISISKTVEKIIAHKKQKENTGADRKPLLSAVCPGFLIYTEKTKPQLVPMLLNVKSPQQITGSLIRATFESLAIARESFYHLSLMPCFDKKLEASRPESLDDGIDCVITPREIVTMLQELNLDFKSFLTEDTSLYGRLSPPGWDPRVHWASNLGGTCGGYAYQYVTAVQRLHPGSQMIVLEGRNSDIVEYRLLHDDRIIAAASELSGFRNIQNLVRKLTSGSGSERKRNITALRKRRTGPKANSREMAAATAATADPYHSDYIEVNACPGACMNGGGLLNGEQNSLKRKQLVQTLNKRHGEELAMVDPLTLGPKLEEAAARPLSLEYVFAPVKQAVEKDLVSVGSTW

B1: ScCia1, strep-tagged bait (natural protein)
chain: MASINLIKSLKLYKEKIWSFDFSQGILATGSTDRKIKLVSVKYDDFTLIDVLDETAHKKAIRSVAWRPHTSLLAAGSFDSTVSIWAKEESADRTFEMDLLAIIEGHENEVKGVAWSNDGYYLATCSRDKSVWIWETDESGEEYECISVLQEHSQDVKHVIWHPSEALLASSSYDDTVRIWKDYDDDWECVAVLNGHEGTVWSSDFDKTEGVFRLCSGSDDSTVRVWKYMGDDEDDQQEWVCEAILPDVHKRQVYNVAWGFNGLIASVGADGVLAVYEEVDGEWKVFAKRALCHGVYEINVVKWLELNGKTILATGGDDGIVNFWSLEKAA
B2: R127E (protein, UniProt Q05583 1-330, looked up, variant R127E)
Cytosolic iron-sulfur protein …: B1 chain with R127E
B3: R127ACia1: ScCia1 variant (protein)
chain: B1 chain with R127A
modifications: left off: His6, N-terminal, state not stated
B4: Leu1: S. cerevisiae Leu1 with N-terminal His6-TEV tag (protein)
chain: MVYTPSKGPRTLYDKVFDAHVVHQDENGSFLLYIDRHLVHEVTSPQAFEGLENAGRKVRRVDCTLATVDHNIPTESRKNFKSLDTFIKQTDSRLQVKTLENNVKQFGVPYFGMSDARQGIVHTIGPEEGFTLPGTTVVCGDSHTSTHGAFGSLAFGIGTSEVEHVLATQTIIQAKSKNMRITVNGKLSPGITSKDLILYIIGLIGTAGGTGCVIEFAGEAIEALSMEARMSMCNMAIEAGARAGMIKPDETTFQYTKGRPLAPKGAEWEKAVAYWKTLKTDEGAKFDHEINIEAVDVIPTITWGTSPQDALPITGSVPDPKNVTDPIKKSGMERALAYMGLEPNTPLKSIKVDKVFIGSCTNGRIEDLRSAAAVVRGQKLASNIKLAMVVPGSGLVKKQAEAEGLDKIFQEAGFEWREAGCSICLGMNPDILDAYERCASTSNRNFEGRQGALSRTHLMSPAMAAAAGIAGHFVDIREFEYKDQDQSSPKVEVTSEDEKELESAAYDHAEPVQPEDAPQDIANDELKDIPVKSDDTPAKPSSSGMKPFLTLEGISAPLDKANVDTDAIIPKQFLKTIKRTGLKKGLFYEWRFRKDDQGKDQETDFVLNVEPWREAEILVVTGDNFGCGSSREHAPWALKDFGIKSIIAPSYGDIFYNNSFKNGLLPIRLDQQIIIDKLIPIANKGGKLCVDLPNQKILDSDGNVLVDHFEIEPFRKHCLVNGLDDIGITLQKEEYISRYEALRREKYSFLEGGSKLLKFDNVPKRKAVTTTFDKVHQDW
B5: Nar1: full-length S. cerevisiae Nar1 with N-terminal His6-SUMO tag (protein)
chain: T1 sequence
B6: Nar1 TCR-peptide variant: ScNar1 with C-terminal Trp substituted with Ala (protein)
chain: T1 sequence with W491A

Columns and labels:
[1] = target: FITC-4mer probe (last 4 residues of ScLeu1) (Saccharomyces cerevisiae) (UniProt P07264); test: fluorescence polarisation
[2] = target: ScCia2 (Saccharomyces cerevisiae); test: MST
ScNar1 = target: T1, ScNar1; test: pull-down
full-length Nar1 = test: Affinity copurification of CTC with ScCia1 variants and full-length Nar1; format: binding, Saccharomyces cerevisiae; settings: ScCia1 variants incorporated into the CTC
SPCNar1 = test: Affinity copurification of ScCia1 variants with SPCNar1; format: binding, Saccharomyces cerevisiae; settings: ScCia1 variants with Met18 and strep-tagged Cia2 bait, western blot
[3] = system: ScCTC (Cia1, Cia2, Met18); test: Affinity copurification with ScCTC; format: binding, Saccharomyces cerevisiae; settings: streptactin eluate, strep-tagged Cia2 bait, SDS-PAGE / western blot
Method in brief: (§1)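 Nar1 is the prey. Strep-tagged bait is either single CTC subunits (Cia1 alone) or combinations (Cia1-Cia2, or full Cia1-Cia2-Met18 complex). Eluates are analysed by SDS-PAGE and western blot for copurifying Nar1. Uncropped gels, including input samples and controls, accompany the analysis.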

[4] = target: B1; test: pull-down
ScCia1-Cia2 = test: Affinity copurification with ScCia1-Cia2; format: binding, Saccharomyces cerevisiae; settings: streptactin eluate, SDS-PAGE / western blot
Method in brief: as §1

ScCia1 = test: Affinity copurification with ScCia1; format: binding, Saccharomyces cerevisiae; settings: streptactin eluate, SDS-PAGE / western blot
Method in brief: as §1

ScCTC-Leu1 complex = test: Competition of Nar1 with Leu1 for the CTC; format: binding, Saccharomyces cerevisiae; settings: Nar1 0.25-1.0 molar equivalents relative to Leu1; streptactin eluate, SDS-PAGE

CtCia1-Cia2 complex
Kd [1]: 25 µM

ScCia1-Cia2 complex (from UniProt Q05583 1-330)
Kd [1]: 86 µM

ScCia1 Y254A (from UniProt Q05583 1-330) (natural protein)
fold increase in KD against wild-type Cia1 [2]: > 10 fold

HsCia1-Cia2a complex (from UniProt O76071 1-339; Q9H5X1 1-160)
Kd [1]: 48 µM

B1
binding result (ScNar1): binds

B2
interaction with full-length Nar1 (full-length Nar1): none of the Cia1 variants tested, including the charge swapped R127E variant, completely blocked interaction

B3
interaction with SPCNar1 (SPCNar1): diminished the amount

B4
copurification with the CTC [3]: requires its C-terminal Trp to interact with the CTC in vitro

KDLVSVGSTW (domain or fragment) [SPCNar1 (SUMO peptide carrier with Nar1 residues 482-491)]
binding result [4]: binds

B5
copurification with the CTC [3]: Nar1 eluting with Cia1, Cia1-Cia2, and the full CTC | copurification with Cia1-Cia2 (ScCia1-Cia2): Nar1 eluting with Cia1, Cia1-Cia2, and the full CTC | copurification with Cia1 (ScCia1): Nar1 eluting with Cia1, Cia1-Cia2, and the full CTC | competition with Leu1 for binding to the CTC (ScCTC-Leu1 complex): the interaction of Nar1 and Leu1 with the CTC is mutually exclusive

B6
copurification with the CTC [3]: less Nar1 TCR-peptide variant was found in the eluate
